The subject of data set [1] is Mus musculus. Briefly: Effect on Src protein expression level in midbrain of MPTP/probenecid-induced chronic C57/BL mouse Parkinson's disease model at 5 to 20 mg/kg dosed once daily for 7 weeks post 10 doses of MPTP/probenecid for 5 weeks by iTRAQ-labelled 2D-LC/MS/MS analysis. In kind it is functional, organism-based.
Data set [2] has as its system Mus musculus. Briefly: Effect on ROCK1 protein expression level in midbrain of MPTP/probenecid-induced chronic C57/BL mouse Parkinson's disease model at 5 to 20 mg/kg dosed once daily for 7 weeks post 10 doses of MPTP/probenecid for 5 weeks by iTRAQ-labelled 2D-LC/MS/MS analysis. In kind it is functional, organism-based.
The nature of data set [3]: Toxicity in ICR mouse assessed as mortality administered through oral gavage. The format is organism-based. The settings on record: in vivo.
The target in data set [4] is Proto-oncogene tyrosine-protein kinase Src (Rattus norvegicus) (UniProt Q9WUD9). Put plainly: Inhibition of SRC in Sprague-Dawley rat primary mixed mesecephalic neuron/glial cells assessed as protection against LPS-induced dopaminergic neuro-toxicity by measuring TH expression at 10 uM preincubated for 1 hr followed by LPS challenge measured after 7 days by Western blot analysis. The method in brief: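 Mixed mesencephalic neuron/glia cultures from E14 Sprague-Dawley rats, used at 7 days. Agent at 10 µM added 1 h before LPS 100 ng/mL; TH measured by Western blot after 7 days, n = 4.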
For orientation: A western blot detects proteins with antibodies after separation by electrophoresis.

In data set [5] the test system is Mus musculus. Briefly: Neuroprotective activity in alpha-syn A53T transgenic B6C3H mouse assessed as reversal of decline of TH-positive neuron levels in substantia nigra at 10 to 20 mg/kg dosed once daily for 12 consecutive weeks by 3,3'-diaminobenzidine staining based light microscopic analysis. The format is functional, organism-based. The method in brief:
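Transgenic male B6;C3H A53T α-syn mice, starting at 4 months, were given drug once daily for 12 weeks in 0.5% CMC-Na. Fixed brains were sectioned at 40 µm on a freezing microtome. Substantia nigra coronal sections were immunostained for TH, visualized with DAB and peroxide, and positive neurons counted by light microscopy under blinding.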

Data set [6] has as its system Mus musculus. Briefly: Effect on GSK3beta protein expression level in midbrain of MPTP/probenecid-induced chronic C57/BL mouse Parkinson's disease model at 5 to 20 mg/kg dosed once daily for 7 weeks post 10 doses of MPTP/probenecid for 5 weeks by iTRAQ-labelled 2D-LC/MS/MS analysis. In kind it is functional, organism-based.
Data set [7] deals with Mus musculus. Briefly: Neuroprotective activity in MPTP/probenecid-induced chronic C57/BL mouse Parkinson's disease model assessed as reversal of decline of TH-positive neuron levels in substantia nigra at 10 to 20 mg/kg dosed once daily for 7 weeks post 10 doses of MPTP/probenecid for 5 weeks measured after last MPTP/probenecid dose by 3,3'-diaminobenzidine staining based light microscopic analysis. The format is functional, organism-based. The method in brief: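 Male C57/BL mice (22–25 g) received 10 doses of MPTP hydrochloride (25 mg/kg in saline, s.c.) plus probenecid (250 mg/kg in DMSO, i.p.) over 5 weeks. Only mice showing rotarod dysfunction afterwards were used, randomized, and dosed daily for 7 weeks with test agent in 0.5% CMC-Na. Fixed brains were cut at 40 µm; nigral coronal sections were stained with anti-TH, developed with DAB/peroxide, and positive cells counted blind.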

The target of data set [8] is Voltage-gated inwardly rectifying potassium channel KCNH2 (Homo sapiens, UniProt Q12809). Put plainly: Inhibition of human ERG by whole cell voltage clamp assay. The gist of the method: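 Whole-cell voltage clamp. Internal solution: KCl 130 mM, MgCl2 1 mM, EGTA 5 mM, ATP-Mg 5 mM, HEPES 10 mM, pH 7.2. Bath: NaCl 137, CaCl2 1.8, KCl 4, MgCl2 1, glucose 5, HEPES 10 mM, pH 7.4. From a holding potential of −70 mV, 2-s steps to 50 mV in 10 mV increments every 15 s; tail current recorded on a 2-s step from +50 to −40 mV.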

For data set [9], the system named is Mus musculus. Briefly: Effect on Src protein expression level in midbrain of MPTP/probenecid-induced chronic C57/BL mouse Parkinson's disease model at 5 to 20 mg/kg dosed once daily for 7 weeks post 10 doses of MPTP/probenecid for 5 weeks by Western blot analysis. The format is functional, organism-based.
Data set [10] has as its system Mus musculus. Put plainly: Neuroprotective activity in alpha-syn A53T transgenic B6C3H mouse assessed as improvement in motor behavior at 5 to 20 mg/kg dosed once daily for 12 consecutive weeks by pole test. The format is functional, organism-based.
Data set [11] has as its system Mus musculus. Put plainly: In vivo inhibition of Src in MPTP/probenecid-induced chronic C57/BL mouse Parkinson's disease model assessed as effect on NOS1 expression level in midbrain at 5 to 20 mg/kg dosed once daily for 7 weeks post 10 doses of MPTP/probenecid for 5 weeks by iTRAQ-labelled 2D-LC/MS/MS analysis. In kind it is functional, organism-based.
The subject of data set [12] is Mus musculus. Put plainly: Neuroprotective activity in MPTP/probenecid-induced chronic C57/BL mouse Parkinson's disease model assessed as improvement in motor behavior at 5 to 20 mg/kg dosed once daily for 7 weeks post 10 doses of MPTP/probenecid for 5 weeks measured after last MPTP/probenecid dose by pole test. In kind it is functional, organism-based. The gist of the method:
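Chronic MPTP/probenecid model (10 doses over 5 weeks), then agent (5–20 mg/kg) or L-DOPA 20 mg/kg daily for 7 weeks. Rotarod at 14 rpm, up to 120 s, fall latency from three trials 1 h apart. Pole test: gauze-wrapped 50 cm pole, descent scored 1–5, two trials 1 h apart after pre-training. n = 15.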

The target of data set [13] is Proto-oncogene tyrosine-protein kinase Src (Rattus norvegicus) (UniProt Q9WUD9). Put plainly: Inhibition of Src in Sprague-Dawley rat primary mixed mesecephalic neuron/glial cells assessed as suppression of LPS-induced microglia activation by measuring Iba-1 expression at 10 uM preincubated for 1 hr followed by LPS challenge measured after 24 hrs.
Data set [14] deals with Mus musculus. Put plainly: In vivo inhibition of Src in MPTP/probenecid-induced chronic C57/BL mouse Parkinson's disease model assessed as effect on Akt expression level in midbrain at 5 to 20 mg/kg dosed once daily for 7 weeks post 10 doses of MPTP/probenecid for 5 weeks by iTRAQ-labelled 2D-LC/MS/MS analysis. The format is functional, organism-based.
For data set [15], the system named is Mus musculus. Briefly: Increase in dopamine level in striatum of MPTP-induced subacute C57/BL mouse Parkinson's disease model at 10 to 20 mg/kg […] dosed 30 mins prior to each MPTP injection for 5 days and administered continously for 7 days post last MPTP dose by HPLC analysis. In kind it is functional, organism-based. The gist of the method: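 Sub-acute model: male C57/BL mice given MPTP·HCl 30 mg/kg i.p. for 5 days. Agent (5–20 mg/kg) or L-DOPA 20 mg/kg in 0.5% CMC-Na dosed 30 min before each injection, then for 7 more days. Striatum sonicated in 0.6 N perchloric acid, centrifuged, phosphate/citrate/EDTA solution added, recentrifuged; dopamine by HPLC, n = 8.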

Data set [16] relates to Mus musculus. Put plainly: Hepatotoxicity in ICR mouse at 250 to 1000 mg/kg administered through oral gavage for 14 consecutive days. In kind it is toxicity, organism-based. The settings on record: in vivo. The method in brief:
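Mice dosed by oral gavage at 250, 500 and 1000 mg/kg for 14 consecutive days. General condition monitored throughout; liver and kidney clinical chemistry assessed.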

Activity calls are given as the source filed them. No cut-off for these calls is given here. Bounds are passed on as bounds.

Proto-oncogene tyrosine-protein kinase Src (Rattus norvegicus), sequence (Q9WUD9 2-536 limits assumed): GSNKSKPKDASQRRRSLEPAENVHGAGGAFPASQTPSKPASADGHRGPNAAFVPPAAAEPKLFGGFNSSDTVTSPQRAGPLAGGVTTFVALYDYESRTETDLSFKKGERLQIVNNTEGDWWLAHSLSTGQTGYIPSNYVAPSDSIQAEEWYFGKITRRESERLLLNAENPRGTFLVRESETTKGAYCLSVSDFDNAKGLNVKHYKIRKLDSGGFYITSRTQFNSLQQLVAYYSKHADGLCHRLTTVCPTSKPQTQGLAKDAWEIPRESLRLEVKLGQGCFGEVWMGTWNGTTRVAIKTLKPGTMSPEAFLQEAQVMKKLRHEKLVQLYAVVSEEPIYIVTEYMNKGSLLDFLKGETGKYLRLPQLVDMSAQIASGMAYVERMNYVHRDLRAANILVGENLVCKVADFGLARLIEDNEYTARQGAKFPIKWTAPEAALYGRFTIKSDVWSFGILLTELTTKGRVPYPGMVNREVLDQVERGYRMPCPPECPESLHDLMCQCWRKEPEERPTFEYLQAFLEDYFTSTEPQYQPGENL
Voltage-gated inwardly rectifying potassium channel KCNH2, sequence (Q12809 whole entry): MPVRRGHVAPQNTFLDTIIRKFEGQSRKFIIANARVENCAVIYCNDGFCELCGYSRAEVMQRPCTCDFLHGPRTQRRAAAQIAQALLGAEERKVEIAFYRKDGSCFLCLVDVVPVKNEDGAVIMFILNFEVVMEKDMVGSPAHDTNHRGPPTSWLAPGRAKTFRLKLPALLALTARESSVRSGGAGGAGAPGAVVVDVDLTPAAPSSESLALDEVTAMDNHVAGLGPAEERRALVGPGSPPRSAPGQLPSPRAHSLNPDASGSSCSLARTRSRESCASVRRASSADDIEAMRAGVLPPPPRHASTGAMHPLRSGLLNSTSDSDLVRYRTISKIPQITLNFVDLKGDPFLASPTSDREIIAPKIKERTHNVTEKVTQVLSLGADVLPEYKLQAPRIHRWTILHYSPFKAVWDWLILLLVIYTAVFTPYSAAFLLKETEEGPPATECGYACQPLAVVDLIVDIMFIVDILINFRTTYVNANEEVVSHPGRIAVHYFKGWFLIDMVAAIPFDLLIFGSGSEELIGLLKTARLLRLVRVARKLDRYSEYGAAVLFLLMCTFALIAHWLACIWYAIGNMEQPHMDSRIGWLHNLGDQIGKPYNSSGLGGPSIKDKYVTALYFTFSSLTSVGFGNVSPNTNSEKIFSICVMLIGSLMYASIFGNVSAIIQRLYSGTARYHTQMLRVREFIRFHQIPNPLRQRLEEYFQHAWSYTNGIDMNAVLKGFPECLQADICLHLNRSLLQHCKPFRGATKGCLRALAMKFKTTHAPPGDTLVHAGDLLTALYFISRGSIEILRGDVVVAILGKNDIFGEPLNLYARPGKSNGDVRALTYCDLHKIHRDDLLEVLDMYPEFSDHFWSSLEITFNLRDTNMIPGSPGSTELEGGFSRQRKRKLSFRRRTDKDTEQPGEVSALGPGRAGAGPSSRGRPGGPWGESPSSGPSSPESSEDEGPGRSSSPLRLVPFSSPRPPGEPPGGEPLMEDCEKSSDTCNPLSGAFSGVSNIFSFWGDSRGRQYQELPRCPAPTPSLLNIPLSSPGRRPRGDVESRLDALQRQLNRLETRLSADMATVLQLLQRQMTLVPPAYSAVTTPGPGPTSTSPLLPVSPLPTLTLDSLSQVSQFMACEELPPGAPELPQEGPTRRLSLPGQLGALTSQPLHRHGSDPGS

One may read the LD50 as the dose at which mortality reaches 50%. Regarding `COc1cc(OC)c(CN[C@@H](CO)C(=O)O)c(OC)c1`, the outcome in data set [1], in data set [2], in data set [5], in data set [6], in [7] and in data set [9] was Active. Further, the result in data set [10], in data set [12] and in data set [15] was Active. For the same compound, the LD50 in [3] is over 5000 mg/kg. Further, the inhibition result in data set [4], in data set [11], in data set [13] and in [14] was “Active” in each case. Further, in data set [8], the “inhibition (INH)” value is on record as “Active”. Also, in data set [16], the Activity result is on record as “Non-Toxic”.

Source of the values: ChEMBL document CHEMBL3860061, “A Novel Parkinson's Disease Drug Candidate with Potent Anti-neuroinflammatory Effects through the Src Signaling Pathway” (J Med Chem, 2016).
